High-throughput results as filed in PubChem BioAssay.
Only some compounds are listed: those with a hit (about 3.4% of all), similar ones and a draw of the others.
GPR7 antag = blocks human GPR7 receptor signaling. P48145. GPR7-expressing cells, fluorescence antagonist assay. inhibition, % at 4.4 µM. actives 1.1% (n = 290,000). AID 1861; in the data active = inhibition above about 16%, passing the limit was not always enough;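 note: cells stimulated with the agonist NPW; 0% = agonist with vehicle and 100% = vehicle without agonist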
TAAR1 ag = human TAAR1 agonism; CHO RD-HGA16 TAAR1, Fluo-8 calcium fluorescence; vehicle wells 0%, saturating PEA agonist 100%; activation, % at 3 µM; actives 0.99% (n = 360,000); Q96RJ0;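 active = activation above the mean activation of all test compounds in the run plus 3 SD, cut at about 38% in these data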
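Test system: RD-HGA16 (CHO) cells co-expressing Gα16 and hTAAR1; dosing: one-point dosing at 3 µM (nominal); timing: 17-24 h seeding, 75 min 37 °C dye, 30 min RT; signal: kinetic Fluo-8 calcium fluorescence; read-out basis: % activation relative to PEA EC100 response; controls: DMSO and PEA EC100; replicates: n 1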
TRPN1 ag = agonists of zebrafish TRPN1 channel. HEK293 zebrafish TRPN1-YFP, Fluo-8 calcium fluorescence; 100% = response to 87 µM carbachol. activation, % at 3 µM. actives 0.18% (n = 220,000);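 active = activation above its plate's cutoff, the mean activation of test wells on that plate plus 3 SD, cut at about 19% in these data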;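 note: 0% = DMSO alone and 100% = 87 µM carbachol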
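System: zebrafish TRPN1-YFP in HEK293 cells / Dosing: 3 µM single point / Timing: dye loading 1 h at 37 °C, then 30 min room temperature / Signal: Fluo-8 calcium fluorescence, excitation 470-495 nm, emission 515-575 nm / Read-out basis: percent activation from peak over basal fluorescence ratio, control-normalized / Control set: high carbachol 87 µM, low DMSO alone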
LANA-H2B inh = blocks KSHV LANA binding to histone H2A/H2B | actives 0.6% (n = 320,000) | cell-free LANA-H2A/H2B peptide, fluorescence polarization | inhibition, % (test concentration not listed); in the data active = inhibition mostly above about 10%, no sharp cut-off; inactive = mostly below about 6.7%
Target sequence (Q9QR71 whole entry, looked up): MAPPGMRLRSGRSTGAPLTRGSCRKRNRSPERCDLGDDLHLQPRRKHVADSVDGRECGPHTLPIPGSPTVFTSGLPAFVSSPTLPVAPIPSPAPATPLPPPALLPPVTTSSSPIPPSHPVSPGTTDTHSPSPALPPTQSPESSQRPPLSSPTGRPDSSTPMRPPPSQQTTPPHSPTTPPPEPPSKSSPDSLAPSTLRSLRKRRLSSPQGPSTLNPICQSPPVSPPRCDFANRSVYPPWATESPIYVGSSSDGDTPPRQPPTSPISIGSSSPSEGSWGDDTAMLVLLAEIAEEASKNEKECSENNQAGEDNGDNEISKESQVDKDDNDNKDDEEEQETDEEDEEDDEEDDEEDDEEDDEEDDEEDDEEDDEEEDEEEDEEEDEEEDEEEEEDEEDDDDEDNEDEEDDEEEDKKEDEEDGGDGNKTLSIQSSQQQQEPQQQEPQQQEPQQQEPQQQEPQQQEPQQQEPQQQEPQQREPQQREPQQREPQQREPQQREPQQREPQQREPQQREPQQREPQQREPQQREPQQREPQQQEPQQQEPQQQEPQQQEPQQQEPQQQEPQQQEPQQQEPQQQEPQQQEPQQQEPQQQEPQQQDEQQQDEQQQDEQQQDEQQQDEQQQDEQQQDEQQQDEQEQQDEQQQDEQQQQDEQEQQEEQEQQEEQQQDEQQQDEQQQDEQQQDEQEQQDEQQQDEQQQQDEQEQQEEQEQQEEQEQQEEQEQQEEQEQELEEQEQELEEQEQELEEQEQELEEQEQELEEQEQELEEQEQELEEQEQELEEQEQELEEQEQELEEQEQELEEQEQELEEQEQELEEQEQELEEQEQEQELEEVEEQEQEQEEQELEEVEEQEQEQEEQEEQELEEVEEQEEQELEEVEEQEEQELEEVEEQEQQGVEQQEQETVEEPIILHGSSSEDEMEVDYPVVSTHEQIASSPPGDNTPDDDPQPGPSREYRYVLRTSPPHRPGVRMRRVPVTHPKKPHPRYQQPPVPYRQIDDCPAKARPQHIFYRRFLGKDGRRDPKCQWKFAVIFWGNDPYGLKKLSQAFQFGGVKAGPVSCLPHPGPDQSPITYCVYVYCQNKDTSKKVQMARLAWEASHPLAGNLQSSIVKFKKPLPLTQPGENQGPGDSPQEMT
TAAR1 antag = antagonists of human TAAR1; Q96RJ0; CHO RD-HGA16 TAAR1, Fluo-8 calcium fluorescence, antagonist; inhibition, % at 3 µM; actives 1.5% (n = 360,000); AID 624466;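 active = inhibition above a per-plate cutoff, the mean inhibition of test compounds on that plate plus 3 SD, cut at about 49% in these data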;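 note: 0% = DMSO plus EC80 beta-PEA response and 100% = DMSO alone without agonist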
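Assay system: RD-HGA16 CHO cells with stable hTAAR1 and Gα16 / Reagent: EC80 β-phenethylamine stimulus / Doses: 3 µM, single point / Timing: dye loading 75 min at 37 °C, then 30 min room temperature / Measured by: Fluo-8 intracellular calcium dye fluorescence, real-time kinetic reads / Controls: vehicle wells and EC80 agonist wells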
TRPML3 agonist = human mucolipin-3 channel agonism; activation, % at 3 µM; AID 1448; HEK293 TRPML3-YFP, Fluo-8 calcium fluorescence; 100% = the carbachol control signal; actives 0.29% (n = 220,000); Q8TDD5;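 active = activation above its plate's cutoff, the mean activation of the plate's test wells plus 3 SD, cut at about 12% in these data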;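 note: 0% = DMSO only wells and 100% = carbachol wells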
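Test system: HEK293 cells stably carrying human TRPML3-YFP; Doses: single dose, 3 µM final nominal compound, 0.3% DMSO final; Schedule: dye loading 1 h 37 °C then 30 min ambient, 125 s read; Technique: Fluo-8 calcium fluorescence; Benchmarks: high control carbachol 87 µM, low control DMSO.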
* = called active by the depositor; · = no result given; + = active, no number.

SMILES | GPR7 antag | TAAR1 ag | TRPN1 ag | LANA-H2B inh | TAAR1 antag | TRPML3 agonist
CC(C)c1ccc2[nH]c(O)c(N=NC(=O)c3cccc(S(=O)(=O)Nc4ccccc4Cl)c3)c2c1 | 2 | 1 | 0 | 5 | 13 | 1
COCCOc1nc2c(c(=O)n(C)c(=O)n2C)n1CCc1ccccc1 | -2 | 3 | 3 | 11* | -16 | 1
Cc1ccccc1-n1nc(C)c(N=O)c1N | -1 | 12 | 0 | 30* | -9 | 1
CN1CCN(S(=O)(=O)c2ccc(NC(=O)c3ccc(Br)s3)cc2)CC1 | 18* | 9 | 2 | -4 | 11 | 2
CCNC(=O)C1(C)CCCN(Cc2cccc3ccccc23)C1 (stereo not given) | · | 4 | · | · | -18 | ·
CN(C)CCCNC(=O)c1ccc(Cl)c(S(=O)(=O)N2CCCCCC2)c1 | · | -1 | · | -1 | 4 | ·
C[C@@H]1CN(C(=O)OC(C)(C)C)CCN1c1ccc(N2CCN(Cc3ccccc3)[C@@H](C)C2)c(C#N)c1 | · | -1 | · | · | -8 | ·
CCN1CCN(c2ncnc3c2c(-c2ccccc2)cn3-c2ccc(F)cc2)CC1 | -2 | 12 | 1 | 2 | 15 | 0
NC(=O)c1nn(CC(=O)Nc2cccc(S(=O)(=O)N3CCCCCC3)c2)c(=O)c2ccccc12 | · | 9 | · | + | -23 | ·
CC(C)Oc1ccc(OCCNC2CCCC2)cc1 | -3 | 1 | 0 | -2 | -1 | 1
O=C(NCCc1ccc(Cl)cc1)C1CCC(=O)N1Cc1ccccc1Cl (stereo not given) | -5 | 4 | 1 | 13* | 8 | -1
COc1ccc(Sc2cccc3c2S(=O)(=O)N(C2CC2)C[C@@H](COCc2ccccc2)O3)cc1OC | · | 2 | · | · | 6 | ·
COc1ccc(N/C=C/C(=O)c2cc(OC)c(OC)c(OC)c2)cc1 | -3 | 0 | · | 12* | -12 | ·
Cc1ccc(C(=O)Nc2ccc(N3CCCC3)cc2)c(C)c1 | -13 | 1 | -1 | 0 | -14 | 0
Cc1nnsc1S(=O)c1ccc(Cl)cc1 (stereo not given) | -17 | 2 | · | 1 | -19 | ·
COC(=O)[C@]12C[C@H](CC(=O)N3CCN(C(=O)c4ccco4)CC3)C(=O)N(CCC3=CCCCC3)C1=C[C@H](COCc1ccccc1)O[C@@H]2C | · | -2 | · | · | -13 | ·
O=S(=O)(Nc1cccnc1)c1ccccc1 | -1 | 13 | 1 | 1 | -15 | 1
CCNC(=O)C1(C)CCCN1Cc1ccccc1Cl (stereo not given) | · | -1 | · | · | -12 | ·
CCCCC(CC)COC(=O)CCCCC(=O)OCC(CC)CCCC (stereo not given) | · | 7 | · | 46* | -5 | ·
CCN1CCN(CCNC(=O)c2ccc(/C=C3/Sc4ccccc4N(Cc4cccc(Cl)c4)C3=O)cc2)CC1 | 13 | 36 | 4 | -5 | 56* | 1
COc1ccccc1NC(=O)c1cc(-c2ccc(OC)c(OC)c2)nc2ccccc12 | 8 | 8 | · | · | 55* | ·
O=C(CNSc1ccc([N+](=O)[O-])cc1[N+](=O)[O-])OCc1ccccc1 | · | 0 | · | · | 5 | ·
COc1ccc(NC(=O)c2cc(-c3cc(OC)c(OC)c(OC)c3)nc3ccccc23)cc1OC | 7 | 14 | · | -1 | 55* | ·
CCCc1nnc(NC(=O)Cn2c(=O)sc3ccccc32)s1 | 17 | 46* | 2 | -7 | 0 | 1
CCCc1cc(=O)n2[nH]c(Cc3ccccc3)nc2n1 | 18* | 9 | -1 | 0 | -15 | 1
SMILES | GPR7 antag | TAAR1 ag | TRPN1 ag | LANA-H2B inh | TAAR1 antag | TRPML3 agonist
CN[C@H]1C[C@H]2c3[nH]c4c(-c5ccc6c(c5)OCO6)cccc4c3CCN2C(=O)[C@H]1[C@H](C)O | · | 5 | · | · | 38 | ·
O=C(Nc1ccccc1)c1nc[nH]c1C(=O)NCCNC(=O)c1[nH]cnc1C(=O)Nc1ccccc1 | · | 27 | · | 0 | 56* | ·
COC(=O)CC#N | · | 0 | · | + | 6 | ·
CC(=O)NC1CCCCN(C)C1=O (stereo not given) | · | 1 | · | · | 0 | ·
O=C(CN1CCN(c2cccc(C(F)(F)F)c2)CC1)N(C1CCCC1)C1CCS(=O)(=O)C1 (stereo not given) | · | 1 | · | -1 | -19 | ·
COc1cccc(CN(C)C(=O)c2ccc(OCC(=O)Nc3cccc(C(F)(F)F)c3)c(OC)c2)c1 | · | 9 | · | -1 | 67* | ·
O=C(/C=C(\Nc1cc(Cl)c(Cl)c(Cl)c1)c1ccccc1)c1ccccc1 | · | 0 | · | · | -17 | ·
O=C(Cc1ccc(Cl)cc1)NNc1c(F)c(F)cc(F)c1F | 7 | -1 | -1 | 27* | 10 | -1
CCc1ccccc1NC(=O)CN(C)Cc1nc(N)nc(Nc2ccccc2C)n1 | 4 | 11 | -1 | 0 | 7 | 0
Cc1ccc(N=C2C(=O)Nc3ccc(Br)cc32)cc1 | 16 | 2 | · | -3 | 1 | ·
Cc1ccc(OCC(=O)OCCN2C(=O)c3ccccc3C2=O)cc1C | -10 | 1 | -1 | 19* | 18 | 0
Cn1c(SCC(=O)N2CCc3ccccc3C2)nnc1-c1ccncc1 | -16 | 6 | 0 | -1 | 2 | 1
CCCCNC(=O)C1(C)CCCCN1C(=O)c1cc2ccccc2s1 (stereo not given) | · | -2 | · | · | 0 | ·
COC(=O)c1ccc(OCC2c3cc(OC)c(OC)cc3CCN2C(=O)c2ccco2)cc1 (stereo not given) | 16 | 15 | 0 | 4 | 61* | 0
Cc1nc(NC(=O)CSC2=NCCS2)sc1C(=O)N(C)C | -13 | 1 | · | 9 | -16 | ·
CCOc1ccc(C(=O)COC(=O)c2nn(CC)c(=O)c3ccccc23)cc1 | · | 15 | · | 13* | 25 | ·
Cc1ccc2nc(NC(=O)CSCC(=O)Nc3cc(C)on3)sc2c1 | · | 5 | · | · | -23 | ·
COc1ccc(/C(N)=N/OC(=O)CN(C)S(=O)(=O)c2ccc(C)cc2)cc1 | 5 | 5 | -1 | · | 20 | 84*
CCN(CC(=O)Nc1ccc(NC(C)=O)cc1)C(=O)c1c(C)nn(-c2ccc(F)cc2)c1Cl | · | 15 | · | -3 | 54* | ·
CC(=O)N1CCN(S(=O)(=O)c2cccc(C(=O)N(C)Cc3ccc(C)o3)c2)CC1 | · | 0 | · | · | -20 | ·
C/C(=N/NS(=O)(=O)c1ccc(C)cc1)c1c(O)c2ccccc2oc1=O | -8 | 5 | 0 | 4 | -26 | 0
